Laboratory results reported in article PMC11212574 (Emerging Microbes & Infections, 2024).

What was measured:
Assay type in all cases: cell-based
[1] = tested on: Hsp27/hnRNP A1 relocalization; settings: for redistribution of Hsp27 and hnRNP A1 in EV-A71-infected RD cells: peptide 25 μM for 2 h, then EV-A71 MOI 40 for 6 h (Fig 7C-E, S7C-E)
Procedure, shortened: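 RD cells on coverslips were pretreated 2 h with the test compound, then infected with EV-A71 at MOI 40 for 6 h. Cells were fixed in 4% paraformaldehyde for 20 min, permeabilised in 0.5% Triton X-100 for 15 min and blocked in 5% BSA for 2 h. They were stained with anti-Hsp27/anti-hnRNP A1 and Alexa Fluor 488/594 secondaries, with DAPI or Hoechst nuclei, and imaged by confocal. M1 coefficient gave overlap with nuclear stain.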

EV-A71 VP1 = EV-A71 VP1 protein level by western blot with densitometry; settings: RD cells, peptide for 2 h, EV-A71 MOI 1 for 9 h (Fig S8E)
Procedure, shortened: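 RD cells were pretreated 2 h with the test peptide, then infected with EV-A71 (SHZH98 strain). Lysis was in NP-40 buffer, with protein measured by Bradford assay. 20 μg protein was run on 12% SDS-PAGE and transferred to PVDF. HRP secondary antibodies were applied for 1 h, with chemiluminescent detection. VP1 bands were quantified by densitometry against the respective untreated control.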

RD cells = assay: CCK-8 assay; settings: peptide treatment for 2 days, CCK-8 (Fig S7B)
Procedure, shortened: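 RD cells were seeded at 1 × 10^4/well and held 1 day at 5% CO2. They were then exposed to the test peptide for 2 days. CCK-8 reagent was added with medium and incubated 1 h at 37°C, and OD was read at 450 nm.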

EV-A71 [2] = assay: Virus titration; settings: RD cells, peptide 25 μM for 2 h, EV-A71 MOI 0.1 for 24 h (Fig S8G)
Procedure, shortened: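 RD cells were pretreated 2 h with the test peptide, then infected with EV-A71. Supernatants were serially diluted 10-fold and added in quintuplicate to RD cells seeded 24 h earlier. TCID50 was calculated by the Kärber method after 120 h of infection.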

[3] = tested on: Hsp27 nuclear translocation / hnRNP A1 cytosol translocation; assay: Nuclear/cytosol fraction assay upon EV-A71 infection; settings: 0, 2, 4, 8 µM for 2 h, then EV-A71 MOI 10 for 6 h, RD cells (Fig 1C)
Procedure, shortened: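 RD cells were pretreated 2 h with the test compound (0–8 µM), then infected with EV-A71 at MOI 10 for 6 h. Cells were PBS-washed, scraped and pelleted. Cytoplasmic extract was taken on ice as the supernatant after 16,000 xg for 5 min. Nuclear extract was the supernatant after 16,000 xg for 10 min at 4°C. Both were analysed by western blot, with Lamin B1 as nuclear and GAPDH as cytosolic control.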

Hsp27 phosphorylation = assay: Western blot of Hsp27 phosphorylation; settings: SB203580 0.25-8 µM for 2 h, then EV-A71 MOI 10 for 6 h, RD cells (Fig 1A)
Procedure, shortened: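 RD cells were pre-treated 2 h with test peptide or small-molecule test compound (0–8 µM), then infected with EV-A71 at MOI 10 for 6 h. Cells were lysed in NP-40 buffer, assayed by Bradford, and 20 μg protein was run on 12% SDS-PAGE/PVDF. Blots were probed with phospho-Ser15/78/82 Hsp27 antibodies and HRP secondaries (1 h) and read by chemiluminescence. Loading controls were GAPDH for the compound and β-actin for peptides; peptide blots were quantified by densitometry.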

EV-A71 [4] = assay: Viral RNA by RT-qPCR; settings: HEK 293T cells, 8 μM SB203580 2 h before EV-A71 infection for 9 h (Fig 6C)

Molecule | redistribution of Hsp27 and hnRNP A1 in EV-A71-infected RD cells [1] | effect on VP1 level (in words) (EV-A71 VP1) | CC50 (in words) (RD cells) | effect on viral titre (in words) (EV-A71 [2]) | nuclear Hsp27 level upon EV-A71 infection ([1]; 2 µM for 2 h, then EV-A71 MOI 40 for 6 h, RD cells (Fig 1B)) | nuclear relocation of Hsp27 upon EV-A71 infection ([1]; 4 µM for 2 h, then EV-A71 MOI 40 for 6 h, RD cells (Fig 1B)) | cytosol translocation of hnRNP A1 (nuclear/cytosol fraction) [3] | nuclear translocation of Hsp27 (nuclear/cytosol fraction) [3] | Hsp27 phosphorylation level at Ser15 and Ser82 (Hsp27 phosphorylation) | effect on viral RNA level in Hsp27 S78A- and Hsp27 S78D-expressing cells (EV-A71 [4])
RKKRRQRRR-YSREANQPKPSPKRESGEE [NC] | did not affect | no effect | high CC50 | – | – | – | – | – | – | –
RKKRRQRRR-AYSRAAAAQLSS [S78-3A] | partially suppressed | – | high CC50 | only mildly decreased | – | – | – | – | – | –
C[S+]([O-])c1ccc(-c2nc(-c3ccncc3)c(-c3ccc(F)cc3)[nH]2)cc1 (stereo not drawn) [SB203580] | – | – | – | – | markedly reduced nuclear Hsp27 level | further blocked to an invisible level | inhibited the cytosol translocation of hnRNP A1 in a dose-dependent manner | suppress the nuclear translocation of Hsp27 in a dose-dependent manner | slightly decreased | no obvious effects
